HSV augment – increases HSV replication in cells | actives 0.005% (n = 220,000) | HSV replication augmentation in cells, fold increase | maximum fold increase | AID 1956; in the data active = maximum fold increase above about 1.5; inconclusive = no clear call, values can overlap the other calls; tested in PC3 cells
STAT1 act – increases IFN-gamma driven STAT1 reporter signal | NIH 3T3 STAT1-luciferase reporter, luminescence; 100% = IFN-gamma alone, no compound | activation (% of control), % at 5.5 µM | actives 2.6% (n = 200,000);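 active = activation above the screen-wide mean activation plus 3 SD, cut at about 130% in these data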;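 note: raw ratio to IFN-gamma control signal so 100% means no change and 0% no light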
STAT3 inh – reduces IL-6 driven STAT3 reporter signal | inhibition, % at 5.5 µM | AID 862 | U3A cells, IL-6 STAT3-luciferase reporter, luminescence; host cell line lacks STAT1 | actives 0.89% (n = 190,000);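 active = inhibition above the mean inhibition across all screened compounds plus 3 SD, cut at about 44% in these data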;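 note: 0% = DMSO only wells and 100% = 100 µM nifuroxazide control wells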
STAT3 activator – increases IL-6 driven STAT3 reporter signal. activation (% of control), % at 5.6 µM. actives 0.91% (n = 190,000). U3A cells, IL-6 STAT3-luciferase reporter, luminescence; 100% = signal with IL-6 EC80 alone;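 active = activation above the screen-wide mean of compound activation plus 3 SD, cut at about 130% in these data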;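 note: 0% = background luminescence of wells with medium and substrate only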
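Material: STAT1-lacking human U3A cells, STAT3 luciferase reporter | Benchmarks: IL-6-only wells as 100% reference | Probe or stimulus: IL-6 (33 ng/mL) | Timing: Compound 1 h, then IL-6 6 h at 37 °C | Detection: Luminescence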
Cl transport mod – modulates chloride dependent transport by human KCC2; KCC2 cells, thallium flux FluoZin-2 fluorescence; B-score of Tl+ flux slope (higher = more flux/activation; lower = inhibition) at 10 µM; Q9H2X9; actives 2.2% (n = 190,000);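 active = thallium flux slope and its plate-corrected score both differing from the plate sample mean at a set confidence after two filtering rounds, in either direction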;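 note: slope of fluorescence scaled to starting intensity during 10 to 20 s after thallium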
Target sequence (Q9H2X9 whole entry, looked up): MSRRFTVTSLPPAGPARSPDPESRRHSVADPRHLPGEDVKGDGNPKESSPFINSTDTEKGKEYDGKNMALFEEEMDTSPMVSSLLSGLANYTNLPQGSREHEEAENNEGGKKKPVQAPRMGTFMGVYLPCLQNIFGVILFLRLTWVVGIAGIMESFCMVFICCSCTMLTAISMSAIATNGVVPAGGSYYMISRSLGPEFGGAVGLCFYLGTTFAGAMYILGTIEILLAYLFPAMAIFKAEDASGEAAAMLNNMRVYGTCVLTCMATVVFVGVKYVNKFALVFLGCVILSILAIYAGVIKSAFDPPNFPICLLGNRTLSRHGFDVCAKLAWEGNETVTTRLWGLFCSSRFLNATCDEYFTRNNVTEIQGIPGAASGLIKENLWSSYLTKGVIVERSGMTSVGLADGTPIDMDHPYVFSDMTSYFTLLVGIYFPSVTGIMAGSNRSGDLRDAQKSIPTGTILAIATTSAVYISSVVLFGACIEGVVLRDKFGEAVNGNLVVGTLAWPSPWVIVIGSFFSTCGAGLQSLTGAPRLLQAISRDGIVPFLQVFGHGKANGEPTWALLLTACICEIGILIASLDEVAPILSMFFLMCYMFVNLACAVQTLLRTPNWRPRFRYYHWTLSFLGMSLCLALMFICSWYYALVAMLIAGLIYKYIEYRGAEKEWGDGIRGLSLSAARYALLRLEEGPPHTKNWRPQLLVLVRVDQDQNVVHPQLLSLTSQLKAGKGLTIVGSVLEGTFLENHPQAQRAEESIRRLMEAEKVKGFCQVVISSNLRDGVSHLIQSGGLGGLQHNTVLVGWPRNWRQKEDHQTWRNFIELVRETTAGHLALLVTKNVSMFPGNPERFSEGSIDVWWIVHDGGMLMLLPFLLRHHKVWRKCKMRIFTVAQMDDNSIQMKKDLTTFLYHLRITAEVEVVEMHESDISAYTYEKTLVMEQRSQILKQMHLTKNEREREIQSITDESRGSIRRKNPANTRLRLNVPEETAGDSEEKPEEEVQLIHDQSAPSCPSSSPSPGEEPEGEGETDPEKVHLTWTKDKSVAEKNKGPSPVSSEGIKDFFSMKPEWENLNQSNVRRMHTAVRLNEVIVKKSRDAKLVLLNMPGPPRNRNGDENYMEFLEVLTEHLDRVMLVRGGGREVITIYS
STAT1 blocker – reduces IFN-gamma driven STAT1 reporter signal; NIH 3T3 STAT1-luciferase reporter, luminescence; inhibition, % at 5.5 µM; actives 0.35% (n = 200,000); AID 920;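 active = inhibition above a set limit, the mean inhibition across all tested compounds plus 3 SD, cut at about 34% in these data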;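 note: 0% = IFN-gamma with DMSO and 100% = IFN-gamma with 300 µM nifuroxazide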
KCC2 secondary – confirmation of human KCC2 transport modulators; actives 15% (n = 3,700); AID 1713; shares compounds with Cl transport mod; normalised thallium flux (F/F0 slope) at 10 µM; HEK293-KCC2, thallium flux, FluoZin2 fluorescence; stronger effect = higher value;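 active = thallium flux slope above the same plate's solvent-only control mean plus 3 SD; inconclusive = the two replicate wells disagree; inactive = no significant difference from solvent-only control wells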
KCC2 bumet counter – thallium flux persisting under bumetanide in KCC2 cells, counter-screen secondary assay; shares compounds with Cl transport mod; HEK293-KCC2 + bumetanide/ouabain, thallium flux FluoZin2; stronger effect = higher value; normalized thallium flux at 10 µM; actives 49% (n = 3,700); AID 1714;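 active = thallium entry rate above the same plate's blocked-transporter control wells by more than 3 SD; inconclusive = the two repeat wells disagree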;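 note: raw slope of fluorescence over initial fluorescence between 10 and 20 s after thallium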
KCC2 sec2 – confirmation of human KCC2 transport modulators; shares compounds with Cl transport mod; HEK293-KCC2, thallium flux FluoZin2 fluorescence; actives lie on both sides; F/F0 rise rate, 10–20 s post-thallium; actives 23% (n = 3,700); normalized thallium flux at 10 µM;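 active = thallium flux slope more than 3 SD above or below the plate's solvent-only control mean, mostly below; inconclusive = the two repeat wells disagreed; inactive = no significant shift from solvent-only controls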;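 note: raw slope with 0.1% DMSO as baseline and bumetanide as block control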
HEK counter1 – parental HEK flux effect, counter-screen; HEK293 parental cells, thallium flux FluoZin2, ouabain; baseline-ratio fluorescence slope, 10–20 s after thallium; actives 46% (n = 3,700); AID 1716; shares compounds with Cl transport mod; thallium flux rate (normalised fluorescence) at 10 µM;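 active = thallium flux rate significantly above the same plate's solvent-only control wells, beyond their mean plus 3 SD; inconclusive = the two replicate wells gave conflicting results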
KCC2 retest ouab – confirmation of human KCC2 modulators with ouabain; HEK293-KCC2, thallium flux FluoZin2 fluorescence; bidirectional: low = inhibitor, high = activator; raw Tl+ flux slope (below DMSO = inhibition, above = activation) at 10 µM; AID 1717; actives 48% (n = 3,700); shares compounds with Cl transport mod;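 active = thallium flux slope beyond 3 SD from same-plate DMSO control mean in most replicates, usually higher, sometimes lower; inconclusive = repeat tests gave conflicting results; inactive = no significant difference from controls in most replicates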;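 note: slope of initial-normalized fluorescence between seconds 10 and 20 after thallium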
HEK293 Tl flux2 – parental HEK flux effect, counter-screen 2; actives 33% (n = 3,700); thallium flux slope at 10 µM; HEK293 parental, thallium flux FluoZin-2 fluorescence slope; shares compounds with Cl transport mod;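 active = thallium flux slope above the same plate's solvent-control mean plus 3 SD in both duplicate wells; inconclusive = duplicate wells that disagreed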;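 note: run without ouabain in cells lacking the KCC2 cotransporter; slope of fluorescence scaled to its starting value between 10 and 20 s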
Active calls of the source: *; i = inactive; ? = inconclusive; / = no result shown. This is a sample that favours compounds with a hit; in the whole collection about 5.5% have one here.

SMILES | HSV augment | STAT1 act | STAT3 inh | STAT3 activator | Cl transport mod | STAT1 blocker | KCC2 secondary | KCC2 bumet counter | KCC2 sec2 | HEK counter1 | KCC2 retest ouab | HEK293 Tl flux2
O=C(Nc1nc2cc3c(cc2s1)OCO3)c1ccco1 | i | / | / | / | 0.783 | / | / | / | / | / | / | /
CC(NC(=O)NC1CCCCC1)C(c1cccs1)N1CCN(c2ccccc2)CC1 (centres undefined) | i | 104.3 | -1.6 | 108.8 | / | -4.7 | / | / | / | / | / | /
O=C(c1ccc2c(c1)OCO2)N1CCN(c2ccc(Cl)cc2)CC1 | i | 88.0 | 14.3 | 90.9 | / | 13.2 | / | / | / | / | / | /
O=c1[nH]c2cc3ccccc3cc2nc1C(F)(F)F | ? | 109.0 | 22.9 | 82.7 | 0.501 | -10.3 | / | / | / | / | / | /
O=C(NC(Cc1ccccc1)C(=O)O)/C(=C/c1ccc(F)cc1)NC(=O)c1ccccc1 (centres undefined) | i | 91.3 | -2.6 | 101.8 | 1.87 | 9.6 | / | / | / | / | / | /
CC(OC(=O)c1ccc(S(=O)(=O)NCc2ccco2)cc1)C(=O)Nc1ccc(Cl)cn1 (centres undefined) | i | 102.9 | -8.3 | 104.9 | 0.748 | -3.2 | / | / | / | / | / | /
O=C(CSc1nnc(COc2cccc3ccccc23)o1)N1CCN(C(=O)c2ccco2)CC1 | i | 103.2 | 3.7 | 99.2 | -0.473 | -3.5 | / | / | / | / | / | /
COc1ccc(NC2c3ccccc3C(=O)N2Cc2ccco2)cc1OC (centres undefined) | i | 96.3 | 2.0 | 98.5 | -0.0998 | 4.9 | / | / | / | / | / | /
O=S(=O)(NCc1csc(-c2cccs2)n1)c1cccs1 | i | / | / | / | -4.11 | / | / | / | / | / | / | /
Fc1ccc(OCc2nc(-c3ccc(Br)o3)no2)c(F)c1 | i | 104.8 | -3.6 | 106.9 | / | -5.3 | 0.00664 | 0.00566 | 0.0272 | 0.00619 | 0.0146* | 0.00878
C=C(C)COc1ccc(-c2[nH]ncc2-c2ccccc2)c(O)c1 | i | 98.4 | 1.5 | 102.4 | -4.45* | 1.8 | 0.0105 | ? | 0.0354 | 0.00732 | 0.0231 | 0.0104
COc1ccccc1-c1nnc(SCC(=O)N2CCC(C)CC2)o1 | i | 100.7 | -18.3 | 116.7 | 1.25 | -0.8 | / | / | / | / | / | /
Cc1ccc2c(c1)C(=O)CCCCC(=O)N2 | i | / | / | / | 0.0155 | / | / | / | / | / | / | /
Cc1nc(SCc2ccccc2)c([N+](=O)[O-])[nH]1 | i | 95.9 | 1.6 | 98.6 | -5.2* | 4.6 | 0.00895 | 0.00613 | 0.0271* | 0.00385 | 0.0139* | 0.0112
COC(=O)c1sccc1NC(=O)C1C2C=CC(C2)C1C(=O)O (centres undefined) | i | 96.9 | 6.8 | 97.0 | -0.377 | 0.3 | / | / | / | / | / | /
Cc1[nH]c(=O)[nH]c(=O)c1S(=O)(=O)N1CCCC(C(=O)N2CCN(c3cccc(C(F)(F)F)c3)CC2)C1 (centres undefined) | i | 102.5 | 1.7 | 99.9 | 0.506 | -3.8 | / | / | / | / | / | /
CCC[C@@H]1CCCO[C@@](C(=O)NCc2cc(C)n(C)n2)(C(F)(F)F)C1 | i | / | / | / | / | / | / | / | / | / | / | /
c1ccc(-c2csc3ncnc(N4CCc5ccccc5C4)c23)cc1 | i | 112.9 | 0.7 | 98.1 | -0.676 | -13.6 | / | / | / | / | / | /
Cn1c(=O)n(-c2cccc(Cl)c2)c(=O)c2c3c(sc21)COC(C)(C)C3 | i | 102.2 | 7.8 | 97.0 | -0.0258 | -2.4 | / | / | / | / | / | /
CCN(CC)C(=S)SCC(=O)Nc1ncc2c(n1)CC(C)(C)CC2=O | i | / | / | / | 5.63* | / | 0.00575 | 0.00494 | 0.0311 | 0.00745 | 0.0191 | 0.0112
C/C(Cl)=C\Cn1c(O)c(N=NC(N)=S)c2cc(Br)ccc21 | i | 101.1 | 5.2 | 97.4 | 35.6* | -2.7 | 0.00591 | 0.0289* | 0.0543* | 0.0425* | 0.0622* | 0.0295*
Cc1ccc(Cn2nnc3c(=O)[nH]c(C4CCN(S(=O)(=O)c5ccc(F)cc5)CC4)nc32)cc1 | / | 99.3 | -7.9 | 110.3 | -3.03* | 2.1 | 0.0173 | 0.00481 | 0.0249* | 0.00715 | 0.0145 | 0.011
CN(Cc1ccccc1)C(=O)CN(c1ccc(F)cc1)S(=O)(=O)c1ccc2c(c1)OCCO2 | i | 94.2 | -4.4 | 106.3 | -2.13 | 3.4 | / | / | / | / | / | /
Cc1ccc(/C=N/NC(=O)c2cccc([N+](=O)[O-])c2)o1 | i | 96.4 | 4.7 | 96.8 | 5.51* | 4.0 | 0.0104 | 0.0106* | 0.0333 | 0.0121* | 0.0227 | 0.0115
O=C(NCCCCc1ccccc1)C1CC(c2ccccc2[N+](=O)[O-])=NO1 (centres undefined) | i | 100.9 | 5.8 | 103.8 | -6.39* | -1.0 | 0.00598 | 0.00456 | 0.0212* | 0.00743 | 0.0128* | 0.00917
SMILES | HSV augment | STAT1 act | STAT3 inh | STAT3 activator | Cl transport mod | STAT1 blocker | KCC2 secondary | KCC2 bumet counter | KCC2 sec2 | HEK counter1 | KCC2 retest ouab | HEK293 Tl flux2
CCSc1nc(=S)cc(C)[nH]1 | i | / | / | / | 45.6* | / | 0.0272* | 0.0519* | ? | 0.0335* | 0.0433* | 0.018*
O=C(CNC(=O)c1ccccn1)N/N=C/c1ccc2c(c1)OCO2 | i | 119.7 | 8.2 | 94.4 | 0.451 | -22.4 | / | / | / | / | / | /
Cc1cccc2cc(C#N)c(N3CCN(C)CC3)nc12 | i | 101.3 | 21.0 | 84.9 | / | -1.4 | / | / | / | / | / | /
CCOc1ccccc1OCCn1ncc2ccc(OC)c(OC)c2c1=O | i | 102.0 | 2.9 | 100.9 | 0.475 | -2.2 | / | / | / | / | / | /
O=C(Nc1nc2ccc(C(=O)N3CCCCC3)cc2s1)C1CCCCC1 | i | 104.2 | -3.9 | 106.4 | 1.05 | -6.7 | / | / | / | / | / | /
CCNC(=S)NNC(=O)c1csc2c1CCC(C)C2 (centres undefined) | i | 100.1 | 4.8 | 97.4 | 0.367 | -0.2 | / | / | / | / | / | /
Fc1ccc(/C=N/Nc2ccccn2)cc1 | i | 117.2 | 1.3 | 96.8 | -0.847 | -19.3 | / | / | / | / | / | /
Cc1nn(-c2ccccc2)c(N)c1Sc1cccc([N+](=O)[O-])c1 | i | 100.6 | 9.6 | 91.5 | -7.03* | -0.7 | 0.00854 | 0.00479 | 0.031 | 0.00531* | 0.0285 | 0.0097
Cc1ccc(NC(=O)C2C3CC4OC(=O)C2C4C3)cc1Cl (centres undefined) | i | 95.4 | 0.0 | 100.9 | -0.00623 | 5.0 | / | / | / | / | / | /

Bioassay records from PubChem.
